Screening results as filed in PubChem.
HSF1 inh: HSF1 inhibition. AID 2098. 300,000 tested, 0.77% active. NIH3T3-HGL HSE-luciferase, MG132-induced, luminescence 8 h; hits give low values. activity change, negative = inhibition, % at 7.5 µM (by protocol);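 active = more than half of replicate wells show activity change below -50%, luminescence cut by over half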;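 also: luciferase reports HSF-1 transcriptional activity via heat shock element; 0% = median of DMSO wells and -100% = zero luminescence signal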
Rad51 HR inh: Rad51 (human) homologous recombination inhibition; hRad51 DNA strand exchange, fluorescence dequenching; inhibition, % at 10 µM; 200,000 tested, 0.085% active; AID 1385;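 active = inhibition above 40% at the single screening dose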;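 also: 0% = DMSO control wells and 100% = blanks with heterologous ssDNA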
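System: human Rad51 nucleoprotein filaments preassembled on unlabelled ssDNA. Reagent: labelled 47-mer dsDNA for strand exchange. Schedule: 30-min compound preincubation and 15-min exchange, both room temperature. Measured by: FRET fluorescence dequenching, excitation 485 nm, emission 520 nm. Read-out: Fluorescence-based percent inhibition, control- and blank-normalised. Benchmarks: plate controls and plate blanks.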
HSV augment: increases HSV replication in cells. HSV replication augmentation in cells, fold increase. maximum fold increase. 220,000 tested, 0.005% active. AID 1956; in the data active = maximum fold increase above about 1.5; tested in PC3 cells
Mdm2 ligase inh: Mdm2 E3 ligase (human) inhibition; Q00987; 210,000 tested, 0.11% active; cell-based MDM2 ubiquitination luciferase reporter, 2 h; 0 = plate control, 100 = twice control, blank-subtracted; signal enhancement, % at 5 µM;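 active = signal enhancement of 30% or more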;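 also: luminescence tracks abundance of the self-degrading MDM2-luciferase fusion protein; higher signal means inhibition of MDM2 E3 ligase activity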
Target sequence (Q00987 whole entry, looked up, the tested form may be a part): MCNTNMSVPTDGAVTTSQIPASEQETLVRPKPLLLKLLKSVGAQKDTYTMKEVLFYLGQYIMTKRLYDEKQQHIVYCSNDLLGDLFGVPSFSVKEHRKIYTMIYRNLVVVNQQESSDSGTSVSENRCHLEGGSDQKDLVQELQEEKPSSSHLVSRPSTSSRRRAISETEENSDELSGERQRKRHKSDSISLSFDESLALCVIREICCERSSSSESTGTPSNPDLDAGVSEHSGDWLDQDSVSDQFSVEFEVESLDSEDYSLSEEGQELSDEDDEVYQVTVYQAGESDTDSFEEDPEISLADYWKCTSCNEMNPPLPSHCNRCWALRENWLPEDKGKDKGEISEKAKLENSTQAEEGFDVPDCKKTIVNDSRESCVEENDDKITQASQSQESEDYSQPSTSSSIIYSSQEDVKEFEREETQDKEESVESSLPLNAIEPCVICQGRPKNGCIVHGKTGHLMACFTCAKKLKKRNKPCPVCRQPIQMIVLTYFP
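Timing – 2 h compound exposure at 37 °C · Assay system – mammalian cells stably expressing self-ubiquitinating, self-degrading MDM2 E3–luciferase fusion · Amount – 2000 cells seeded into each well · Measure – % luminescence enhancement versus blank-corrected plate control mean · Measured by – SteadyLite luminescence, 15 min reagent step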
HSF1 activator: increases HSF-1 driven luciferase reporter signal; NIH3T3-HGL HSF-1 luciferase reporter, MG132, 8 h; 100% = twice DMSO control signal; activation, % at 9 µM; 300,000 tested, 1.7% active; AID 504408;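 active = mean replicate activation of at least 50% with a set share of replicates each reaching 50%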;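 also: 0% = median of the neutral control wells and 100% = twice that signal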
Hsp70 act: transcriptional activators of Hsp70. activation, % at 10 µM. 200,000 tested, 0.04% active. HeLa Hsp70 promoter luciferase reporter, luminescence; scaled: vehicle 0, proteasome-inhibitor control 100%;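 active = activation above the mean across all tested compounds plus 3 SD, cutoff set per campaign, cut at about 5.5% in these data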;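 also: 100% = MG132 at 30 µM as the positive control and 0% = DMSO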
An asterisk follows results filed as active; i = inactive; ? = inconclusive; · = not tested or not shown. The list is not random: actives were taken first. Their share in the collection is about 2.6%.

SMILES | HSF1 inh | Rad51 HR inh | HSV augment | Mdm2 ligase inh | HSF1 activator | Hsp70 act
Cc1cc(Cl)c2oc(C(=O)N3CCN(c4cccc(C)n4)CC3)c(C)c2c1 | 38 | · | · | · | 73* | ·
O=C(O)CN1C(=O)/C(=C\c2cc(Br)ccc2OCc2ccc(Cl)cc2)SC1=S | 5 | · | · | · | 15 | ·
Cc1ccc(S(=O)(=O)CCN2CCN(c3ccccc3)CC2)cc1 | 96 | · | · | · | 120* | ·
COc1ccccc1-n1ccnc(SCC(=O)NC2CCCC2)c1=O | -1 | · | · | · | -2 | ·
CCC(=O)N1CCN(c2ccc(NC(=O)COc3ccc(C)cc3C)cc2)CC1 | 97 | · | · | · | 110* | ·
Clc1ccccc1-c1ncc2ccccn12 | 129 | 9 | i | -3 | 168* | 0
COC(=O)C1=C(C(=O)OC)[C@@H]2N(C)c3ccc(OC)cc3[C@@]23C[C@@H](C(=O)OC)N(S(=O)(=O)c2ccc(OC)cc2)C3=N1 | -2 | 3 | i | 9 | -1 | ·
CC1=C(C(=O)OCc2ccccc2)C(c2ccc3c(c2)OCO3)NC(=O)N1CCCC(=O)O (stereo not drawn) | 5 | 36 | i | · | 25 | ·
O=[N+]([O-])c1cccc(-c2ccc(C(=S)N3CCOCC3)o2)c1 | 49 | -1 | i | -17 | 79* | 0
O=C(CSc1ccc(F)cc1)Nc1ccc(C2SCCS2)cc1 | 46 | 3 | i | -14 | 60* | ·
COc1ccc(/C=N/NC(=O)c2cccc3ccccc23)c(OC)c1OC | -4 | · | · | · | -5 | ·
O=S(=O)(NC1c2cccc3cccc(c23)C1N1CCNCC1)c1ccc(Cl)cc1 (stereo not drawn) | 26 | 3 | i | -38 | 61* | 0
CC(C)CNC(=O)CN1c2cccc3cccc(c23)S1(=O)=O | -6 | · | · | · | -2 | ·
O=C(O)CCNS(=O)(=O)c1ccccc1C(F)(F)F | -60* | -3 | i | 8 | -68 | 0
Oc1ccc2ccccc2c1C=Nc1ccccc1-c1nc2ccccc2[nH]1 | 27 | 8 | i | 4 | 59* | 0
Cn1c(=O)c2ncn(CC(=O)N/N=C/C=C/c3ccccc3)c2n(C)c1=O | 30 | 3 | i | -4 | 60* | 0
COc1cc(C(=O)OCC(=O)NCCN2C(=O)CSC2=O)ccc1OCc1c(C)noc1C | -4 | · | i | -1 | -9 | 0
NC1=NC(=O)/C(=C/c2cn(Cc3ccccc3)c3ccccc23)S1 | 12 | -18 | i | -12 | 60* | 0
CC1Cc2nc(SCC(=O)Nc3ccc4c(c3)OCO4)n(Cc3ccccc3)c(=O)c2S1 (stereo not drawn) | 55 | -8 | i | 4 | 78* | 0
COc1ccc(OCCCCn2c(CO)nc3ccccc32)cc1 | -54* | · | · | · | -65 | ·
O=C(NCc1ccccc1Cl)C1CCN(S(=O)(=O)N2CCCC2)CC1 | -69* | · | · | · | -75 | ·
CCOc1cc(C2NN=C(c3ccccc3)S2)ccc1OCc1ccccc1Cl (stereo not drawn) | 38 | 1 | i | 0 | 53* | 0
CCC1CCCCN1CCCNC(=O)c1ccc2c(c1)N(Cc1ccc(F)cc1)C(=O)c1ccccc1S2=O (stereo not drawn) | 2 | · | · | · | -13 | ·
CNC(=S)NNC(=O)c1cccn(Cc2ccc(Cl)c(Cl)c2)c1=O | 18 | 4 | i | -9 | 14 | 0
Cc1ccc(C(=O)Cc2cc3ccccc3oc2=O)c(C)c1 | 59 | · | · | · | 85* | ·
SMILES | HSF1 inh | Rad51 HR inh | HSV augment | Mdm2 ligase inh | HSF1 activator | Hsp70 act
CC1CCCCN1C(=S)Nc1ccc2nc3n(c(=O)c2c1)CCCCC3 (stereo not drawn) | -7 | -2 | i | -1 | 8 | 0
CN(C)C(=O)CSc1n[nH]c(=O)[nH]c1=O | -89* | -22 | i | -3 | -92 | 0
COC(=O)c1ccc(-c2nc3cc(Cl)c(N)cc3s2)cc1 | -57* | 2 | i | -81 | -65 | 0
COc1ccc2c(c1)c1ccc3c(c1n2C)C(=O)C=CC3=O | · | 27 | i | -32 | · | ·
COC(=O)Cn1c2ccc(Cl)cc2c2nc(C)sc21 | -10 | -6 | i | -12 | -1 | ·
COc1ccc(/C(N)=N/OC(=O)COc2ccccc2Cl)cc1 | 32 | · | · | 13 | 58* | 0
COC(=O)C1=NN(C(=O)c2cccc(Br)c2)C(O)(c2ccc(Cl)cc2)C1 (stereo not drawn) | 114 | -115 | ? | 1 | 183* | 1
COc1cc2cc3c(N)c(C(=O)NCc4ccco4)sc3nc2cc1OC | 22 | · | i | -4 | 30 | 0
N#Cc1c(NC(=S)NC(=O)c2ccccc2)sc2c1CCN(CCc1ccccc1)C2 | -7 | i | ? | -2 | 12 | -1
O=C(Nc1ccccc1)c1ccccc1O | 21 | 4 | i | -8 | 42 | 0
O=[N+]([O-])c1nn(-c2ccc3c(c2)OCCO3)n(O)c1=Nc1ccccc1 | -89* | 8 | i | -28 | -91 | -1
CC(C)(C)[C@H]1C=C(C(=O)Nc2ccccc2)O[C@@H](OCCCCO)C1 | -61* | 5 | i | · | -69 | ·
COc1ccc(C)cc1NC(=O)CSc1nnc(COc2ccccc2)n1Cc1ccco1 | 3 | · | · | -6 | -1 | 0
O=C(CN1CCN(c2ccccc2)CC1)NCc1ccc(F)cc1 | -56* | · | · | · | -62 | ·
Nc1ccc(NC(=O)c2ccco2)c(Cl)c1 | 18 | -8 | i | -2 | 56* | 0
O=C(N/N=C/c1ccc(F)cc1)c1cc[n+]([O-])cc1 | -3 | · | · | · | 16 | ·
Nc1ccccc1SC1CC(=O)N(c2ccccc2Cl)C1=O (stereo not drawn) | 4 | 19 | i | -20 | 17 | ·
CCc1ccc(NC(=O)CSc2nc3cc(C(=O)OC)ccc3c(=O)n2Cc2ccco2)cc1 | 2 | -9 | i | 4 | -12 | 0
COc1cccc(CN2CC(C(=O)N(C)Cc3ccnc4ccccc34)CCC2=O)c1 (stereo not drawn) | -14 | · | · | · | -9 | ·
CCN(CC(=O)Nc1ccc(NC(C)=O)cc1)C(=O)CSCC(=O)Nc1ccc(C)cc1 | 1 | · | · | · | 1 | ·
O=C(O)c1ccccc1OC(C(=O)Nc1cc(Cl)cc(Cl)c1)c1ccccc1 (stereo not drawn) | 14 | · | · | · | 58* | ·
c1ccc(SCCOCCN2CCOCC2)cc1 | 25 | · | · | · | 64* | ·
Cn1c(CC(=O)Nc2ccccc2F)nnc1SCC(=O)N1CCOCC1 | 5 | · | · | · | 3 | ·
CCN(CC)S(=O)(=O)c1ccc(N2CCOCC2)c(NC(=O)c2ccc(N3CCCC3=O)cc2)c1 | -2 | · | · | · | 3 | ·
Cc1nc2cc(-c3ccccc3)sc2c(=O)n1N | -53* | 6 | i | -91 | -58 | 0
Cc1csc(NC(=O)CCC(=O)N(CC(=O)NC2CCCC2)Cc2ccccc2)n1 | 2 | · | · | · | 8 | ·
Cc1ccc2nc(N3CCN(Cc4nnnn4Cc4ccccc4)CC3)c(C#N)cc2c1 | -62* | -13 | i | -4 | -69 | 0
